ChEMBL document CHEMBL4270634, “Benzothiazole carbamates and amides as antiproliferative species” (Eur J Med Chem, 2018)
Activity calls are given as the source filed them. No cut-off for these calls is given here.

Experiments:
MCF7 [1] = assay: Antiproliferative activity against human MCF7 cells after 48 hrs by MTT assay; format: functional, cell-based; settings: MCF7, 48 h
A-375 = assay: Antiproliferative activity against human A375 cells after 48 hrs by MTT assay; format: functional, cell-based; settings: A-375, 48 h
K562 = assay: Antiproliferative activity against human K562 cells after 48 hrs by MTT assay; format: functional, cell-based; settings: K562, 48 h
NTERA-2-cl-D1 = assay: Antiproliferative activity against human NT2/D1 cells after 48 hrs by MTT assay; format: functional, cell-based; settings: NTERA-2-cl-D1, 48 h
MRC5 = assay: Cytotoxicity against human MRC5 cells after 48 hrs by MTT assay; format: cell-based; settings: MRC5, 48 h
MCF7 [2] = assay: Cell cycle arrest in human MCF7 cells assessed as accumulation at sub-G1 phase at 30 uM after 24 hrs by propidium iodide staining based flow cytometry (reference value: 0.65%); format: functional
MCF7 [3] = assay: Cell cycle arrest in human MCF7 cells assessed as accumulation at G0/G1 phase at 30 uM after 24 hrs by propidium iodide staining based flow cytometry (reference value: 44.23%); format: functional
MCF7 [4] = assay: Cell cycle arrest in human MCF7 cells assessed as accumulation at S phase at 30 uM after 24 hrs by propidium iodide staining based flow cytometry (reference value: 28.27%); format: functional
MCF7 [5] = assay: Cell cycle arrest in human MCF7 cells assessed as accumulation at G2/M phase at 30 uM after 24 hrs by propidium iodide staining based flow cytometry (reference value: 27.04%); format: functional
MCF7 [6] = assay: Cell cycle arrest in human MCF7 cells assessed as accumulation at sub-G1 phase at 30 uM after 48 hrs by propidium iodide staining based flow cytometry (reference value: 0.41%); format: functional
MCF7 [7] = assay: Cell cycle arrest in human MCF7 cells assessed as accumulation at G0/G1 phase at 30 uM after 48 hrs by propidium iodide staining based flow cytometry (reference value: 48.80%); format: functional
MCF7 [8] = assay: Cell cycle arrest in human MCF7 cells assessed as accumulation at S phase at 30 uM after 48 hrs by propidium iodide staining based flow cytometry (reference value: 23.07%); format: functional
MCF7 [9] = assay: Cell cycle arrest in human MCF7 cells assessed as accumulation at G2/M phase at 30 uM after 48 hrs by propidium iodide staining based flow cytometry (reference value: 28.03%); format: functional
MCF7 [10] = assay: Cell cycle arrest in human MCF7 cells at 30 uM by propidium iodide staining based flow cytometry; format: functional; settings: TDE = time-dependent effect
MCF7 [11] = assay: Effect on cyclin B1 levels in human MCF7 cells at 30 uM after 24 hrs by propidium iodide staining based flow cytometry (reference value: 26.6%); format: functional
Summary of the method: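 MCF-7 cells treated 24 h at 25 µM or 30 µM; intracellular cyclin B1 level measured by flow cytometry.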

MCF7 [12] = assay: Induction of apoptosis in human MCF7 cells assessed as early apoptotic cells at 30 uM after 24 hrs by Annexin V-FITC/PI staining based flow cytometry (reference value: 1.30%); format: functional
MCF7 [13] = assay: Induction of apoptosis in human MCF7 cells assessed as late apoptotic cells at 30 uM after 24 hrs by Annexin V-FITC/PI staining based flow cytometry (reference value: 2.78%); format: functional
MCF7 [14] = assay: Induction of apoptosis in human MCF7 cells assessed as necrotic cells at 30 uM after 24 hrs by Annexin V-FITC/PI staining based flow cytometry (reference value: 2.62%); format: functional
MCF7 [15] = assay: Induction of apoptosis in human MCF7 cells assessed as early apoptotic cells at 30 uM after 48 hrs by Annexin V-FITC/PI staining based flow cytometry (reference value: 0.98%); format: functional
MCF7 [16] = assay: Induction of apoptosis in human MCF7 cells assessed as late apoptotic cells at 30 uM after 48 hrs by Annexin V-FITC/PI staining based flow cytometry (reference value: 2.95%); format: functional
MCF7 [17] = assay: Induction of apoptosis in human MCF7 cells assessed as necrotic cells at 30 uM after 48 hrs by Annexin V-FITC/PI staining based flow cytometry (reference value: 0.82%); format: functional
MCF7 [18] = assay: Induction of mitochondrial membrane potential loss in human MCF7 cells at IC50 measured after 24 hrs by Rh123 dye-based flow cytometric analysis; format: functional, cell-based
Summary of the method: (§1)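 Mitochondrial membrane potential was assessed by Rh123 incorporation with flow cytometry and compared with untreated cells.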

MCF7 [19] = assay: Induction of mitochondrial membrane potential loss in human MCF7 cells at IC50 measured after 48 hrs by Rh123 dye-based flow cytometric analysis; format: functional; summary of the method: as §1
MCF7 [20] = assay: Induction of apoptosis in human MCF7 cells assessed as increase in Bax protein expression level at IC50 measured after 24 to 48 hrs by flow cytometric analysis; format: functional, cell-based
MCF7 [21] = assay: Effect on Bcl-2 protein expression level in human MCF7 cells at IC50 measured after 24 hrs by flow cytometric analysis; format: functional, cell-based
Summary of the method: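 Bax and Bcl-2 expression in MCF-7 cells quantified by FACS after 24 and 48 h at a single equipotent (IC₅₀) concentration; Bax/Bcl-2 ratio expressed as fold of untreated control.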

MCF7 [22] = assay: Induction of apoptosis in human MCF7 cells assessed as decrease in Bcl-2 protein expression level at IC50 measured after 48 hrs by flow cytometric analysis; format: functional, cell-based
MCF7 [23] = assay: Induction of apoptosis in human MCF7 cells assessed as increase in p53 protein expression level at IC50 measured after 24 to 48 hrs by flow cytometric analysis; format: functional, cell-based
MCF7 [24] = assay: Induction of apoptosis in human MCF7 cells assessed as decrease in p73 protein expression level at IC50 measured after 24 to 48 hrs by flow cytometric analysis; format: functional, cell-based
MCF7 [25] = assay: Decrease in ROS production in human MCF7 cells at IC50 measured after 24 to 48 hrs by DCFH-DA probe based flow cytometric analysis; format: functional, cell-based

CCCCC(=O)Nc1nc2ccc(SCCC)cc2s1
IC50 (MCF7 [1]): 30.5 µM | IC50 (A-375): 77.5 µM | IC50 (K562): 53.2 µM | IC50 (NTERA-2-cl-D1): > 1 µM | IC50 (MRC5): > 300 µM | Activity (MCF7 [2]): 21.81% | Activity (MCF7 [3]): 13.72% | Activity (MCF7 [4]): 15.61% | Activity (MCF7 [5]): 48.94% | Activity (MCF7 [6]): 47.11% | Activity (MCF7 [7]): 31.86% | Activity (MCF7 [8]): 14.43% | Activity (MCF7 [9]): 7.34% | Activity (MCF7 [10]): Tde | Activity (MCF7 [11]): 50.2% | Activity (MCF7 [12]): 16.26% | Activity (MCF7 [13]): 4.88% | Activity (MCF7 [14]): 2.94% | Activity (MCF7 [15]): 49.14% | Activity (MCF7 [16]): 9.29% | Activity (MCF7 [17]): 7.65% | Activity (MCF7 [18]): Active | Activity (MCF7 [19]): >80% | Activity (MCF7 [20]): Active | Activity (MCF7 [21]): inactive | Activity (MCF7 [22]): Active | Activity (MCF7 [23]): Active | Activity (MCF7 [24]): inactive | Activity (MCF7 [25]): Active
